Reference: ChEMBL document CHEMBL1157562, “Piperazinyl glutamate pyridines as potent orally bioavailable P2Y12 antagonists for inhibition of platelet aggregation” (J Med Chem, 2010)

Tests used:
[1] = molecular target: P2Y purinoceptor 12 (Homo sapiens, UniProt Q9H244); assay: Displacement of [33P]ADP from human recombinant P2Y12 receptor expressed in CHO cells; assay type: cell-based
Outline: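 Washed membranes from CHO cells expressing synthetic human P2Y12, incubated 1 h at room temperature with 0.2 nM 33P-MeSADP in 50 mM Tris/100 mM NaCl/1 mM EDTA. Compound was tested as a 7-point 3-fold series in triplicate. Nonspecific binding was defined with 300 nM 2-MeSADP, followed by filtration.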

[2] = Antiplatelet aggregation activity against adenosine diphosphate-induced human platelet rich plasma assessed as inhibition of platelet aggregation by turbidimetric method; assay type: functional; details: Homo sapiens, Platelet, Plasma
Outline: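 Human PRP, prepared by two-step centrifugation and adjusted to 330 000 platelets/μL with PPP. Compound was preincubated 5 min at 37 °C in 0.5% DMSO, then 20 μM ADP was added. OD626 was read kinetically for 15 min at 37 °C with mixing between reads.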

[3] = system: Platelet; assay: Relative potency, ratio of IC50 for drug to IC50 for AZD-6140 for platelet aggregation in human platelet rich plasma; assay type: functional
[4] = Clearance in Sprague-Dawley rat at 2 mg/kg, iv and 5 mg/kg, po; assay type: ADME, organism-based; details: in vivo
Outline: (§1)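 Rats received 2 mg/kg iv infusion or 5 mg/kg po, in 50% PEG400/40% PBS/10% ethanol.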

[5] = Volume of distribution at steady state in Sprague-Dawley rat at 2 mg/kg, iv and 5 mg/kg, po; assay type: ADME, organism-based; details: in vivo, read-out: Vdss; outline: as §1
[6] = Half life in Sprague-Dawley rat at 2 mg/kg, iv and 5 mg/kg, po; assay type: ADME, organism-based; details: in vivo; outline: as §1
[7] = in vivo; details: Sprague-Dawley, rat, po, 5 mg/kg

P2Y purinoceptor 12, sequence (Q9H244 whole entry): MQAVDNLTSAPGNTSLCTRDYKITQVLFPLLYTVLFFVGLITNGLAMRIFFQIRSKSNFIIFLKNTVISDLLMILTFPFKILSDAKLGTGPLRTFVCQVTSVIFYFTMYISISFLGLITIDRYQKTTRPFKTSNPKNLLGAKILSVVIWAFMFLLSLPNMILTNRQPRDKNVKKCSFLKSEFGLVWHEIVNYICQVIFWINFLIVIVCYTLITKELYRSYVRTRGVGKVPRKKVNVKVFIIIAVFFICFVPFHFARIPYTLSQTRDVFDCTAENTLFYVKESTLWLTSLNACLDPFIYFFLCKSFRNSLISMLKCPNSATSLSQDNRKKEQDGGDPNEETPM

CCCCCOC(=O)N1CCN(C(=O)[C@H](CCC(=O)O)NC(=O)c2cc(N3CCC(N)CC3)cc(-c3ccccc3)n2)CC1
Ki [1]: 17 nM | IC50 [2]: 1100 nM | Ratio IC50 [3]: 1.2 | clearance [4]: 32 mL/min/kg | Vd [5]: 0.38 L/kg | half-life [6]: 6 min

CCCCCOC(=O)N1CCN(C(=O)[C@H](CCC(=O)O)NC(=O)c2cc(OC3CCN(C(C)=O)CC3)cc(-c3ccccc3)n2)CC1
Ki [1]: 3.6 nM | IC50 [2]: 1800 nM | Ratio IC50 [3]: 1.8 | clearance [4]: 36 mL/min/kg | Vd [5]: 0.58 L/kg | half-life [6]: 12 min

CCCCCOC(=O)N1CCN(C(=O)[C@H](CCC(=O)O)NC(=O)c2cc(O)cc(-c3ccccc3)n2)CC1
Ki [1]: 11 nM | IC50 [2]: 10000 nM | Ratio IC50 [3]: 7.2 | clearance [4]: 675 mL/min/kg | Vd [5]: 29 L/kg | half-life [6]: 30 min | bioavailability [7]: 66%

CCCCCOC(=O)N1CCN(C(=O)[C@H](CCC(=O)O)NC(=O)c2cc(OCC3CCNCC3)cc(-c3ccccc3)n2)CC1
Ki [1]: 4.5 nM | IC50 [2]: 820 nM | Ratio IC50 [3]: 0.82 | clearance [4]: 62 mL/min/kg | Vd [5]: 1.3 L/kg | half-life [6]: 12 min

CCOC(=O)N1CCN(C(=O)[C@H](CCC(=O)O)NC(=O)c2cc(N3CCOCC3)cc(-c3ccccc3)n2)CC1
Ki [1]: 39 nM | IC50 [2]: 25000 nM | Ratio IC50 [3]: 22 | clearance [4]: 58 mL/min/kg | Vd [5]: 3.4 L/kg | half-life [6]: 42 min

CCCCCOC(=O)N1CCN(C(=O)[C@H](CCC(=O)O)NC(=O)c2cc(CCCN(CC)CC)cc(-c3ccccc3)n2)CC1
Ki [1]: 22 nM | IC50 [2]: 1100 nM | Ratio IC50 [3]: 1.6 | clearance [4]: 96 mL/min/kg | Vd [5]: 9.2 L/kg | half-life [6]: 66 min

CCCCCOC(=O)N1CCN(C(=O)[C@H](CCC(=O)O)NC(=O)c2cc(OCC3CCN(C(C)C)CC3)cc(-c3ccccc3)n2)CC1
Ki [1]: 5.5 nM | IC50 [2]: 380 nM | Ratio IC50 [3]: 0.5 | clearance [4]: 63 mL/min/kg | Vd [5]: 3.4 L/kg | half-life [6]: 36 min

CCCCCOC(=O)N1CCN(C(=O)[C@H](CCC(=O)O)NC(=O)c2cc(CCCNCC(C)C)cc(-c3ccccc3)n2)CC1
Ki [1]: 12 nM | IC50 [2]: 1000 nM | Ratio IC50 [3]: 1.5 | clearance [4]: 112 mL/min/kg | Vd [5]: 5.6 L/kg | half-life [6]: 36 min

CCCCCOC(=O)N1CCN(C(=O)[C@H](CCC(=O)O)NC(=O)c2cc(C(=O)N3CCC(OC)CC3)cc(-c3ccccc3)n2)CC1
Ki [1]: 3.2 nM | IC50 [2]: 460 nM | Ratio IC50 [3]: 0.99 | clearance [4]: 54 mL/min/kg | Vd [5]: 1.2 L/kg | half-life [6]: 15 min

CCCCCOC(=O)N1CCN(C(=O)[C@H](CCC(=O)O)NC(=O)c2cc(OC3CCN(CCOC)CC3)cc(-c3ccccc3)n2)CC1
Ki [1]: 9.9 nM | IC50 [2]: 1700 nM | Ratio IC50 [3]: 1.7 | clearance [4]: 94 mL/min/kg | Vd [5]: 5.2 L/kg | half-life [6]: 38.4 min

CCOC(=O)N1CCN(C(=O)[C@H](CCC(=O)O)NC(=O)c2cccc(-c3ccccc3)n2)CC1
Ki [1]: 209 nM | IC50 [2]: 71000 nM | clearance [4]: 98 mL/min/kg | Vd [5]: 15.5 L/kg | half-life [6]: 108 min | bioavailability [7]: 34%

CCCCCOC(=O)N1CCN(C(=O)[C@H](CCC(=O)O)NC(=O)c2cc(C(=O)N3CCC(N(C)C)CC3)cc(-c3ccccc3)n2)CC1
Ki [1]: 5.4 nM | IC50 [2]: 580 nM | Ratio IC50 [3]: 1 | clearance [4]: 37 mL/min/kg | Vd [5]: 0.77 L/kg | half-life [6]: 12 min

CCCCCOC(=O)N1CCN(C(=O)[C@H](CCC(=O)O)NC(=O)c2cc(N3CCC(CN(C)C)CC3)cc(-c3ccccc3)n2)CC1
Ratio IC50 [3]: 1.3 | clearance [4]: 92 mL/min/kg | Vd [5]: 2.1 L/kg | half-life [6]: 18 min

CCOC(=O)N1CCN(C(=O)[C@H](CCC(=O)O)NC(=O)c2cc(OCCOC)cc(-c3ccccc3)n2)CC1
Ki [1]: 140 nM | IC50 [2]: 6000 nM | Ratio IC50 [3]: 8 | clearance [4]: 94 mL/min/kg | Vd [5]: 13.6 L/kg | half-life [6]: 12 min | bioavailability [7]: 33%

CCCCCOC(=O)N1CCN(C(=O)[C@H](CCC(=O)O)NC(=O)c2cc(OCC3CCN(CCOC)CC3)cc(-c3ccccc3)n2)CC1
Ki [1]: 5.3 nM | IC50 [2]: 550 nM | Ratio IC50 [3]: 0.73 | clearance [4]: 141 mL/min/kg | Vd [5]: 10.9 L/kg | half-life [6]: 53.4 min

CCCNc1cc(C(=O)N[C@@H](CCC(=O)O)C(=O)N2CCN(C(=O)OCC)CC2)nc(-c2ccccc2)c1
IC50 [2]: 28000 nM | Ratio IC50 [3]: 28 | clearance [4]: 85 mL/min/kg | Vd [5]: 3.8 L/kg | half-life [6]: 30 min | bioavailability [7]: 80%

CCCCCOC(=O)N1CCN(C(=O)[C@H](CCC(=O)O)NC(=O)c2cc(OC(=O)N3CCCC3)cc(-c3ccccc3)n2)CC1
Ki [1]: 7.7 nM | IC50 [2]: 1800 nM | Ratio IC50 [3]: 1 | clearance [4]: 46 mL/min/kg | Vd [5]: 2.3 L/kg | half-life [6]: 36 min

CCCCCOC(=O)N1CCN(C(=O)[C@H](CCC(=O)O)NC(=O)c2cc(NCCO)cc(-c3ccccc3)n2)CC1
Ki [1]: 5.7 nM | IC50 [2]: 3800 nM | Ratio IC50 [3]: 3.2 | clearance [4]: 103 mL/min/kg | Vd [5]: 3.9 L/kg | half-life [6]: 24 min | bioavailability [7]: 8%

CCCCOc1cc(C(=O)N[C@@H](CCC(=O)O)C(=O)N2CCN(C(=O)OCC)CC2)nc(-c2ccccc2)c1
Ki [1]: 60 nM | IC50 [2]: 34000 nM | Ratio IC50 [3]: 32 | clearance [4]: 109 mL/min/kg | Vd [5]: 3.9 L/kg | half-life [6]: 24 min | bioavailability [7]: 72%

CCCCCOC(=O)N1CCN(C(=O)[C@H](CCC(=O)O)NC(=O)c2cc(C(=O)N3CCOCC3)cc(-c3ccccc3)n2)CC1
Ki [1]: 4.4 nM | IC50 [2]: 710 nM | Ratio IC50 [3]: 1 | clearance [4]: 51 mL/min/kg | Vd [5]: 1.1 L/kg | half-life [6]: 14.4 min

CCCCCOC(=O)N1CCN(C(=O)[C@H](CCC(=O)O)NC(=O)c2cc(N3CCC(N(C)C)CC3)cc(-c3ccccc3)n2)CC1
Ki [1]: 22 nM | IC50 [2]: 1800 nM | Ratio IC50 [3]: 2.1 | clearance [4]: 81 mL/min/kg | Vd [5]: 2.3 L/kg | half-life [6]: 18 min

CCCCCOC(=O)N1CCN(C(=O)[C@H](CCC(=O)O)NC(=O)c2cc(OC(=O)N(C)CC3CCOCC3)cc(-c3ccccc3)n2)CC1
Ki [1]: 45 nM | IC50 [2]: 470 nM | Ratio IC50 [3]: 0.82 | clearance [4]: 109 mL/min/kg | Vd [5]: 8.6 L/kg | half-life [6]: 78 min

CCOC(=O)N1CCN(C(=O)[C@H](CCC(=O)O)NC(=O)c2cc(N3CCCCC3)cc(-c3ccccc3)n2)CC1
Ki [1]: 112 nM | IC50 [2]: 29000 nM | Ratio IC50 [3]: 34 | clearance [4]: 34 mL/min/kg | Vd [5]: 1.3 L/kg | half-life [6]: 24 min

CCCCCOC(=O)N1CCN(C(=O)[C@H](CCC(=O)O)NC(=O)c2cc(OC(=O)N3CCOCC3)cc(-c3ccccc3)n2)CC1
Ki [1]: 4.8 nM | IC50 [2]: 1700 nM | Ratio IC50 [3]: 0.99 | clearance [4]: 220 mL/min/kg | Vd [5]: 31 L/kg | half-life [6]: 96 min

CCCCCOC(=O)N1CCN(C(=O)[C@H](CCC(=O)O)NC(=O)c2cc(OCC3CCN(C)CC3)cc(-c3ccccc3)n2)CC1
Ki [1]: 5.3 nM | IC50 [2]: 330 nM | Ratio IC50 [3]: 0.62 | clearance [4]: 130 mL/min/kg | Vd [5]: 6.9 L/kg | half-life [6]: 36 min

CCCCCOC(=O)N1CCN(C(=O)[C@H](CCC(=O)O)NC(=O)c2cc(CCCN(C)C)cc(-c3ccccc3)n2)CC1
Ki [1]: 1 nM | IC50 [2]: 1300 nM | Ratio IC50 [3]: 1.3 | clearance [4]: 38 mL/min/kg | Vd [5]: 3.2 L/kg | half-life [6]: 60 min

CCCCCOC(=O)N1CCN(C(=O)[C@H](CCC(=O)O)NC(=O)c2cc(NC(=O)OCCCN)cc(-c3ccccc3)n2)CC1
Ki [1]: 1.9 nM | IC50 [2]: 5700 nM | Ratio IC50 [3]: 3.9

CCCCCOC(=O)N1CCN(C(=O)[C@H](CCC(=O)O)NC(=O)c2cc(OC(=O)N3CC[C@H](OC)C3)cc(-c3ccccc3)n2)CC1
Ki [1]: 4.9 nM | IC50 [2]: 690 nM | Ratio IC50 [3]: 1

CCCCCOC(=O)N1CCN(C(=O)[C@H](CCC(=O)O)NC(=O)c2cc(CCCCN(C)C)cc(-c3ccccc3)n2)CC1
Ki [1]: 3.3 nM | IC50 [2]: 1000 nM | Ratio IC50 [3]: 1

CCCCCOC(=O)N1CCN(C(=O)[C@H](CCC(=O)O)NC(=O)c2cc(N3CCCCC3)cc(-c3ccccc3)n2)CC1
Ki [1]: 5.5 nM | IC50 [2]: 16000 nM | Ratio IC50 [3]: 18

CCCCOC(=O)N1CCN(C(=O)[C@H](CCC(=O)O)NC(=O)c2cc(OC3CCN(CCOC)CC3)cc(-c3ccccc3)n2)CC1
Ki [1]: 9.4 nM | IC50 [2]: 1200 nM | Ratio IC50 [3]: 1.1

CCCCOC(=O)N1CCN(C(=O)[C@H](CCC(=O)O)NC(=O)c2cc(NCCOC)cc(-c3ccccc3)n2)CC1
Ki [1]: 2.4 nM | IC50 [2]: 3200 nM | Ratio IC50 [3]: 2.4

CCCCCOC(=O)N1CCN(C(=O)[C@H](CCC(=O)O)NC(=O)c2cc(N3CCC(N4CCCC4)CC3)cc(-c3ccccc3)n2)CC1
Ki [1]: 9 nM | IC50 [2]: 1200 nM | Ratio IC50 [3]: 0.57 | clearance [4]: 52 mL/min/kg | Vd [5]: 7.3 L/kg | half-life [6]: 96 min

CCCCOC(=O)N1CCN(C(=O)[C@H](CCC(=O)O)NC(=O)c2cc(OCCC3CCCCN3)cc(-c3ccccc3)n2)CC1 (stereo partly specified)
Ki [1]: 3.7 nM | IC50 [2]: 810 nM | Ratio IC50 [3]: 0.88

CCOC(=O)N1CCN(C(=O)[C@H](CCC(=O)O)NC(=O)c2cc(OCc3ccccc3)cc(-c3ccccc3)n2)CC1
Ki [1]: 28 nM | IC50 [2]: 31000 nM | Ratio IC50 [3]: 42

CCCCCOC(=O)N1CCN(C(=O)[C@H](CCC(=O)O)NC(=O)c2cc(C(=O)NCCOC)cc(-c3ccccc3)n2)CC1
Ki [1]: 7.9 nM | IC50 [2]: 8000 nM | Ratio IC50 [3]: 18
